Reference: publication PMC2947195 (Biochemical Journal, 2010)
Where a chain is given by its changes, count along the chain named.

Assays:
Type in all cases: cell-based
S313T hRFC = molecular target: T1, S313T hRFC (Homo sapiens, UniProt P41440, S313T); experiment: [3H]MTX transport kinetics
T1 sequence (P41440 1-591 S313T): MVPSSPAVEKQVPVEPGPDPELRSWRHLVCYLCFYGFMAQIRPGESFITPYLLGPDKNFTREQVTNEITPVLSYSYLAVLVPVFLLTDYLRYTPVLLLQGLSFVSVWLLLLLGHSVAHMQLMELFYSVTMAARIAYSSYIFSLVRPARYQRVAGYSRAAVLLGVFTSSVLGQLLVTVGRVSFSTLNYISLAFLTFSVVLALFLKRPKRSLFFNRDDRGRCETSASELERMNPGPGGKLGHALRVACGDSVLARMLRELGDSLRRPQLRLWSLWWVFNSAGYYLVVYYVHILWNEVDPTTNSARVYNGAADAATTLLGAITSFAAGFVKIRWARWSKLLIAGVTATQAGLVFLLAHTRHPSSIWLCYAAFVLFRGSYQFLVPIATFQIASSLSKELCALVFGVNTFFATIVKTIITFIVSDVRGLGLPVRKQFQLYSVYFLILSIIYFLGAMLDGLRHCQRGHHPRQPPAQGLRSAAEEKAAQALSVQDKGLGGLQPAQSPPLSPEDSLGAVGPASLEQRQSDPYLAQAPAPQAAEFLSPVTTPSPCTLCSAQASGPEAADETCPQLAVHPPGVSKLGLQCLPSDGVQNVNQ
Outline: (§1)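 Human hRFC-null K500E (K562 subline) cells were electroporated (155 V, 1000 μF) with wt or Ser313-mutant hRFC. Stable clones were selected in soft agar with G418 (1 mg/ml). [3H]MTX uptake was measured over 180 s in HBSS at 37 °C in a shaking water bath and expressed as pmol/mg protein (Lowry). Kt and Vmax came from Lineweaver–Burk plots, with Vmax normalized to densitometric Western blot hRFC levels. Three experiments, means±S.E.M.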

cl-N6/C6 hRFC = molecular target: T2, cl-N6/C6 hRFC (Homo sapiens, UniProt P41440, C220S/C246S/C30S/C33S/C365S/C396S/C458S); experiment: [3H]MTX uptake in R5 HeLa cells co-transfected with cysteine-less half-molecules; settings: 0.5 μM [3H]MTX
T2 sequence (P41440 1-591 C30S/C33S/C220S): T1 sequence (P41440 1-591 S313T) with C30S, C33S, C220S, T313S
T2 sequence (P41440 227-537 C246S/C365S/C396S/C458S limits assumed): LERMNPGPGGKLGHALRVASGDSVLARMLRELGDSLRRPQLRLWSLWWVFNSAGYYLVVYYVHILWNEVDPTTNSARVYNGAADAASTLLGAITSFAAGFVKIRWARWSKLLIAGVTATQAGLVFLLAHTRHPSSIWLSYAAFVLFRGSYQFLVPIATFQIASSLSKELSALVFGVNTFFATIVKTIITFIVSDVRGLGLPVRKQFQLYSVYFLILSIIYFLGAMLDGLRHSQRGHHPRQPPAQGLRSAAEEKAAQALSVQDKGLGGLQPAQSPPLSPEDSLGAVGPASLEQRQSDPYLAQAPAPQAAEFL

wt hRFC = molecular target: T3, wt hRFC (Homo sapiens, UniProt P41440); experiment: [3H]MTX transport kinetics
T3 sequence (P41440 1-591): T1 sequence (P41440 1-591 S313T) with T313S
Outline: as §1

[1] = K500E stable transfectant, mean±S.E.M., n=3
[2] = Vmax normalized to relative hRFC level on Western blots

## CN(Cc1cnc2nc(N)nc(N)c2n1)c1ccc(C(=O)N[C@@H](CCC(=O)O)C(=O)O)cc1 [MTX, methotrexate]
S313T hRFC
  Vmax (normalized)/Kt: 0.43
S313T hRFC; [1]
  Kt: 2.11 ± 0.54 µM
S313T hRFC; [2]
  Normalized Vmax: 0.91±0.16
cl-N6/C6 hRFC
  MTX uptake relative to residual level in R5 cells: ~ 3 fold
  decrease of MTX transport compared with wt-N6/C6: ~ 40%
Wt hRFC
  Vmax (normalized)/Kt: 2.44
Wt hRFC; [1]
  Kt: 1.89 ± 0.43 µM
Wt hRFC; [2]
  Normalized Vmax: 4.62±0.37
